Reference: ChEMBL document CHEMBL1143728, “Anti-inflammatory benzenoids from Antrodia camphorata” (J Nat Prod, 2007)

System: Neutrophil
Assay: Inhibition of fMLP-induced superoxide production in human neutrophils
Assay type: functional, cell-based
Method in brief: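 Neutrophils from venous blood of healthy volunteers (20-35 years), isolated by double-gradient Ficoll-Hypaque centrifugation with hypotonic lysis of red cells. Cells at 1 × 10⁶ cells/mL preincubated with test agent (100 µmol/L) 5 min at 37 °C, then stimulated with fMLP (1 µmol/L) in presence of ferricytochrome c (0.5 mg/mL). Extracellular superoxide read continuously by ferricytochrome c reduction at 550 nm. Inhibition % = [(control−resting)−(compound−resting)]/(control−resting) × 100. Three independent experiments, SEM; ibuprofen positive control.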

SMILES | IC50 [µM]
COc1cc(C)c(OC)c2c1OCO2 | 26.1
COc1c(C)c(-c2c(C)c(OC)c3c(c2OC)OCO3)c(OC)c2c1OCO2 | > 100
C[C@H]1[C@H](O)CC[C@@H]2[C@]1(C)CC[C@H]1[C@@]2(C)CC[C@@]2(C)[C@@H]3CC(C)(C)CC[C@]3(C)CC[C@]12C | > 100
COc1cc(C(=O)Cl)c(OC)c(OC)c1OC | > 100
C=C(CC[C@@H](C)[C@H]1CC[C@H]2C3=C(C(=O)C[C@]12C)[C@@]1(C)CCC(=O)[C@@H](C)[C@@H]1CC3=O)[C@H](C)C(=O)O [ANTCIN B] | 9.82
C=C(CC[C@@H](C)[C@H]1CC[C@H]2C3=C(C(=O)C[C@]12C)[C@@]1(C)CCC(=O)[C@@H](C)[C@@H]1CC3)[C@H](C)C(=O)O [ANTICIN A] | 8.55
C=C(C)C#Cc1c(OC)cc(OC)c(OC)c1C [ANTROCAMPHIN A] | 9.33
COc1cc(OC)c(OC)c(C)c1C#CC(C)=O [ANTROCAMPHIN B] | > 100
COc1cc(OC)c(OC)c(C)c1C#C[C@@]1(C)OC(=O)O[C@@]1(C)C#Cc1c(OC)cc(OC)c(OC)c1C [ANTRODIOXOLANONE] | > 100
C=C(CC[C@@H](C(=O)O)[C@H]1CC[C@@]2(C)C3=CC[C@H]4C(C)(C)[C@@H](O)CC[C@]4(C)C3=CC[C@]12C)C(C)C [DEHYDROEBURICOIC ACID] | 77.5
CC(C)Cc1ccc(C(C)C(=O)O)cc1 (configuration not stated) [IBUPROFEN] | 27.5
c1cc2c(cc1[C@H]1OC[C@H]3[C@@H]1CO[C@@H]3c1ccc3c(c1)OCO3)OCO2 [SESAMIN] | 90.2
